Measurements: ChEMBL document CHEMBL1122132, “Synthesis, 470-MHz 1H NMR spectra, and activity of delactonized derivatives of the anticancer drug etoposide” (1982)

What was measured:
Assay type in all cases: functional
L1210 [1] = assay: In vitro cytotoxic activity tested in mouse leukemia L1210 cells at a dose of 5.0 ug/mL; conditions: read-out: Survival
Summary of the method: (§1)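 Continuous mouse L1210 leukemia cell line exposed to 0.5, 5.0 or 50.0 μg/mL in a soft agar clonogenic assay. Colony survival is expressed as % of untreated control, with control set at 100.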

Mus musculus [2] = assay: Percent increase in life span of mouse leukemia L1210 system at a dose of 60 mg/kg
Mus musculus [3] = assay: Percent increase in life span of mouse leukemia L1210 system at a dose of 30 mg/kg
L1210 [4] = assay: In vitro cytotoxic activity tested in mouse leukemia L1210 cells at a dose of 50.0 ug/mL; conditions: read-out: Survival; summary of the method: as §1
L1210 [5] = assay: In vitro cytotoxic activity tested in mouse leukemia L1210 cells at a dose of 0.5 ug/mL; conditions: read-out: Survival; summary of the method: as §1
Mus musculus [6] = assay: Percent increase in life span of mouse leukemia L1210 system at a dose of 45 mg/kg

| Structure (SMILES) | viability at 5 µg/mL (L1210 [1]) | ILS at 60 mg/kg (Mus musculus [2]) | ILS at 30 mg/kg (Mus musculus [3]) | viability at 50 µg/mL (L1210 [4]) | viability at 0.5 µg/mL (L1210 [5]) | ILS at 45 mg/kg (Mus musculus [6]) |
| --- | --- | --- | --- | --- | --- | --- |
| COc1cc([C@@H]2c3cc4c(cc3[C@@H](O[C@@H]3O[C@@H]5CO[C@@H](C)O[C@H]5[C@H](O)[C@H]3O)[C@H]3COC(=O)[C@H]23)OCO4)cc(OC)c1O [ETOPOSIDE] | 1% | 103% | 110% | 0% | 0% | – |
| COc1cc([C@@H]2c3cc4c(cc3[C@@H](O[C@@H]3O[C@@H]5CO[C@@H](C)O[C@H]5[C@H](O)[C@H]3O)[C@H]3COC[C@H]23)OCO4)cc(OC)c1O | 0% | 30% | 10% | 0% | 165% | 25% |
| COc1cc([C@@H]2c3cc4c(cc3[C@@H](O[C@@H]3O[C@@H]5CO[C@@H](C)O[C@H]5[C@H](O)[C@H]3O)[C@@H](CO)[C@@H]2CO)OCO4)cc(OC)c1O | 221% | 5% | 0% | 43% | – | 0% |
